Changes are numbered by the printed parent chain. Where two headings read alike, the source gives them in different places.
Tests used:
PTP1B [1] = molecular target: T1, PTP1B (Homo sapiens, UniProt P18031); conditions: cited from earlier work; for selectivity: inhibits PTP1B more potently than TCPTP (fold): PTP1B over TCPTP
T1 sequence (P18031 1-321): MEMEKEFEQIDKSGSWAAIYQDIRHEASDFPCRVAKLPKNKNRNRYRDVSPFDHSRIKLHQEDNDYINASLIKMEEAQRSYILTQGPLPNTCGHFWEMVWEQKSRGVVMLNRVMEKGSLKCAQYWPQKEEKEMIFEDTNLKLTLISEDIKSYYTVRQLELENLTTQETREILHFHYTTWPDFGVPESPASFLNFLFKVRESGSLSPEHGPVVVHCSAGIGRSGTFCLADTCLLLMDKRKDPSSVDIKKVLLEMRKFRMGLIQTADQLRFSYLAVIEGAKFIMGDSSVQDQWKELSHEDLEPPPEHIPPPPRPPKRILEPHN

PTP1B [2] = molecular target: T1, PTP1B; assay: pNPP enzyme kinetics, inhibition by amorphadiene; assay type: biochemical; conditions: this study
How it was run: (§1)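 Truncated enzymes (PTP1B 1–351, TCPTP 1–317) expressed in E. coli BL21(DE3), purified by Ni-affinity and anion-exchange. Reactions held 50 nM enzyme, 50 μg/mL BSA and terpenoid at 0.5–500 μM in 50 mM HEPES pH 7.3 with 10% DMSO for 1 h at 22 °C. 20 mM pNPP started the reaction; A405 read every 30 s over 8 min. Initial rates came from a standard curve, and IC50 from a Hill-equation fit. Selectivity was taken as the TCPTP/PTP1B IC50 ratio.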

TCPTP [3] = molecular target: T2, TCPTP (Homo sapiens, UniProt P17706); assay: pNPP enzyme kinetics, inhibition by amorphadiene; assay type: biochemical; conditions: read-out: IC50 for TCPTP; wild type, pNPP substrate, this study
T2 sequence (P17706 1-317): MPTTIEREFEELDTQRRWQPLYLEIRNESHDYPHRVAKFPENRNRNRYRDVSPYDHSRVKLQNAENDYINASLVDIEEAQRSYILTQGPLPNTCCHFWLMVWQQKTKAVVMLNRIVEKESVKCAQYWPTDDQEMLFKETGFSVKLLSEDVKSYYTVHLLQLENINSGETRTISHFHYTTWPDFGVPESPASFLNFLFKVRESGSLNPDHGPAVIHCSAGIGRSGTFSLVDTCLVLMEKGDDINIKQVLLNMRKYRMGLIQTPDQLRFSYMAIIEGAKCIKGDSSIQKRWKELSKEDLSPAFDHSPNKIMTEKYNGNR
How it was run: as §1

PTP1B L158F = molecular target: T3, PTP1B L158F (Homo sapiens, UniProt P18031, L158F); assay: pNPP enzyme kinetics, L158F variant; assay type: biochemical; conditions: PTP1B L158F vs wild type
T3 sequence (P18031 1-321 L158F): T1 sequence (P18031 1-321) with L158F

TCPTP L158F = molecular target: T4, TCPTP L158F (Homo sapiens, UniProt P17706, L158F); assay: pNPP enzyme kinetics, L158F variant; assay type: biochemical; conditions: TCPTP L158F vs wild type
T4 sequence (P17706 1-317 L158F): T2 sequence (P17706 1-317) with L158F

PTP1B M282K = molecular target: T5, PTP1B M282K (Homo sapiens, UniProt P18031, M282K); assay: pNPP enzyme kinetics, M282K variant; assay type: biochemical; conditions: PTP1B M282K vs wild type
T5 sequence (P18031 1-321 M282K): T1 sequence (P18031 1-321) with M282K
How it was run: (§2)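 Catalytic-domain constructs (PTP1B 1–351, TCPTP 1–317), with mutations made by Gibson assembly, expressed in E. coli BL21(DE3) and purified by Ni-affinity then anion exchange. Enzyme at 50 nM with 50 μg/mL BSA and test compound (0.5–500 μM) in 50 mM HEPES pH 7.3 with 10% DMSO, preincubated 1 h at 22 °C. Started with 20 mM pNPP; A405 read every 30 s for 8 min. IC50 from a Hill fit of initial rates.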

PTP1B Q290R = molecular target: T6, PTP1B Q290R (Homo sapiens, UniProt P18031, Q290R); assay: pNPP enzyme kinetics, Q290R variant; assay type: biochemical; conditions: PTP1B Q290R vs wild type
T6 sequence (P18031 1-321 Q290R): T1 sequence (P18031 1-321) with Q290R
How it was run: as §2

TCPTP K280M = molecular target: T7, TCPTP K280M (Homo sapiens, UniProt P17706, K280M); assay: pNPP enzyme kinetics, K280M variant; assay type: biochemical; conditions: TCPTP K280M vs wild type
T7 sequence (P17706 1-317 K280M): T2 sequence (P17706 1-317) with K280M
How it was run: as §2

TCPTP R288Q = molecular target: T8, TCPTP R288Q (Homo sapiens, UniProt P17706, R288Q); assay: pNPP enzyme kinetics, R288Q variant; assay type: biochemical; conditions: TCPTP R288Q vs wild type
T8 sequence (P17706 1-317 R288Q): T2 sequence (P17706 1-317) with R288Q
How it was run: as §2

TCPTP [4] = molecular target: T2, TCPTP; conditions: read-out: IC50 for TCPTP; previously reported; cited from earlier work
PTP1B [5] = molecular target: T1, PTP1B; conditions: MD simulation, cited from earlier work

SMILES | selectivity: inhibits PTP1B more potently than TCPTP (fold) (PTP1B [1]) | IC50 (PTP1B [2]; read-out: IC50 for PTP1B, wild type, pNPP substrate) | IC50 ratio (TCPTP/PTP1B), metric for selectivity (PTP1B [2]) | IC50 (TCPTP [3]) | IC50 of L158F mutant compared with wild type (PTP1B L158F) | IC50 of L158F mutant compared with wild type (TCPTP L158F) | effect of mutation on potency (IC50) (PTP1B M282K) | effect of mutation on potency (IC50) (PTP1B Q290R) | effect of mutation on IC50 (TCPTP K280M) | effect of mutation on IC50 (TCPTP R288Q) | IC50 ratio (TCPTP/PTP1B), metric for selectivity (PTP1B [1]; previously reported) | IC50 (PTP1B [1]; read-out: IC50 for PTP1B, previously reported) | IC50 (TCPTP [4]) | occupancy of the β site (loc4), observed trajectories (PTP1B [5]; PTP1B with disordered α7 helix) | occupancy of the β site (loc4), observed trajectories (PTP1B [5]; PTP1B with truncated α7 helix)
CC(C)=CCC=C(C)C1CC=C(C)CC1 (stereo not drawn) [AB, α-bisabolene] | 5–8 × | – | – | – | – | – | – | – | – | – | – | – | – | – | –
C=C(C)[C@@H]1CC[C@@H](C)[C@@H]2CCC(C)=C[C@@H]21 [AD, amorphadiene] | 5–8 × | 7.7 ± 2.4 µM | 3.5 ± 1.8 | 27 ± 11.2 µM | indistinguishable between wild-type and mutant enzymes | indistinguishable between wild-type and mutant enzymes | reduced potency | reduced potency | no effect on the IC50 | no effect on the IC50 | 6.6 ± 1.8 | 53 ± 8 µM | 349 ± 77 µM | 0% | 88%

From paper PMC10694825 (The journal of physical chemistry. B, 2023)
